Test results as given in ChEMBL document CHEMBL2203070, “1-(3,4,5-Trimethoxyphenyl)ethane-1,2-diyl esters, a novel compound class with potent chemoreversal activity” (Bioorg Med Chem Lett, 2012).

How the values were obtained:
[1] = Cytotoxicity against human KB cells assessed as cell viability at 10 ug/ml; type: cell-based; settings: read-out: Activity
[2] = biological target: Multidrug resistance-associated protein 1 (Homo sapiens, UniProt P33527); test: Inhibition of MRP-mediated Fluo3 efflux in human KBVIN cells at 10 uM incubated for 1 hr prior to Fluo3-addition measured after 2 hrs by fluorescence microscopic analysis; type: cell-based
Outline: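 KB or KBvin cells pretreated 1 h with compound or DMSO, then Fluo-3 AM (fluorogenic MRP substrate) added for 2 h; intracellular Fluo-3 retention judged by fluorescence microscopy.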

KB = test: Potentiation of paclitaxel-mediated cytotoxicity against human KB cells assessed as cell viability at 10 uM after 72 hrs by SRB method relative to control; type: functional; settings: read-out: Activity
[3] = Cytotoxicity against human KB cells assessed as cell viability at 10 uM after 72 hrs by SRB method relative to control; type: cell-based; settings: read-out: Activity
[4] = Potentiation of vincristine-mediated cytotoxicity against human KBVIN cells assessed as reduction in vincristine IC50 at 10 uM after 72 hrs by SRB method relative to control; type: functional
Outline: (§1)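 IC50 of paclitaxel, vincristine or doxorubicin measured in KBvin cells with and without 10 μM compound; reversal fold = IC50 (drug alone)/IC50 (drug + compound); mean ± SD of three independent experiments; verapamil as reference.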

[5] = Cytotoxicity against human KBVIN cells assessed as cell viability at 10 ug/ml; type: cell-based; settings: read-out: Activity
[6] = Potentiation of paclitaxel-mediated cytotoxicity against human KBVIN cells assessed as reduction in paclitaxel IC50 at 10 uM after 72 hrs by SRB method relative to control; type: functional; outline: as §1
[7] = Cytotoxicity against human DU145 cells assessed as cell viability at 10 ug/ml; type: cell-based, DU-145; settings: read-out: Activity
KBVIN = settings: Homo sapiens
[8] = Potentiation of doxorubicin-mediated cytotoxicity against human KBVIN cells assessed as reduction in doxorubicin IC50 at 10 uM after 72 hrs by SRB method relative to control; type: functional; outline: as §1
[9] = Potentiation of paclitaxel-mediated cytotoxicity against human KBVIN cells assessed as cell viability at 10 uM after 72 hrs by SRB method relative to control; type: functional; settings: read-out: Activity
[10] = Cytotoxicity against human A549 cells assessed as cell viability at 10 ug/ml; type: cell-based; settings: read-out: Activity
[11] = Cytotoxicity against human KBVIN cells assessed as cell viability at 10 uM after 72 hrs by SRB method relative to control; type: cell-based; settings: read-out: Activity
[12] = Potentiation of vincristine-mediated cytotoxicity against human KBVIN cells assessed as reduction in vincristine IC50 at 10 uM after 72 hrs by SRB method relative to verapamil; type: functional; outline: as §1

Multidrug resistance-associated protein 1, sequence (P33527 whole entry): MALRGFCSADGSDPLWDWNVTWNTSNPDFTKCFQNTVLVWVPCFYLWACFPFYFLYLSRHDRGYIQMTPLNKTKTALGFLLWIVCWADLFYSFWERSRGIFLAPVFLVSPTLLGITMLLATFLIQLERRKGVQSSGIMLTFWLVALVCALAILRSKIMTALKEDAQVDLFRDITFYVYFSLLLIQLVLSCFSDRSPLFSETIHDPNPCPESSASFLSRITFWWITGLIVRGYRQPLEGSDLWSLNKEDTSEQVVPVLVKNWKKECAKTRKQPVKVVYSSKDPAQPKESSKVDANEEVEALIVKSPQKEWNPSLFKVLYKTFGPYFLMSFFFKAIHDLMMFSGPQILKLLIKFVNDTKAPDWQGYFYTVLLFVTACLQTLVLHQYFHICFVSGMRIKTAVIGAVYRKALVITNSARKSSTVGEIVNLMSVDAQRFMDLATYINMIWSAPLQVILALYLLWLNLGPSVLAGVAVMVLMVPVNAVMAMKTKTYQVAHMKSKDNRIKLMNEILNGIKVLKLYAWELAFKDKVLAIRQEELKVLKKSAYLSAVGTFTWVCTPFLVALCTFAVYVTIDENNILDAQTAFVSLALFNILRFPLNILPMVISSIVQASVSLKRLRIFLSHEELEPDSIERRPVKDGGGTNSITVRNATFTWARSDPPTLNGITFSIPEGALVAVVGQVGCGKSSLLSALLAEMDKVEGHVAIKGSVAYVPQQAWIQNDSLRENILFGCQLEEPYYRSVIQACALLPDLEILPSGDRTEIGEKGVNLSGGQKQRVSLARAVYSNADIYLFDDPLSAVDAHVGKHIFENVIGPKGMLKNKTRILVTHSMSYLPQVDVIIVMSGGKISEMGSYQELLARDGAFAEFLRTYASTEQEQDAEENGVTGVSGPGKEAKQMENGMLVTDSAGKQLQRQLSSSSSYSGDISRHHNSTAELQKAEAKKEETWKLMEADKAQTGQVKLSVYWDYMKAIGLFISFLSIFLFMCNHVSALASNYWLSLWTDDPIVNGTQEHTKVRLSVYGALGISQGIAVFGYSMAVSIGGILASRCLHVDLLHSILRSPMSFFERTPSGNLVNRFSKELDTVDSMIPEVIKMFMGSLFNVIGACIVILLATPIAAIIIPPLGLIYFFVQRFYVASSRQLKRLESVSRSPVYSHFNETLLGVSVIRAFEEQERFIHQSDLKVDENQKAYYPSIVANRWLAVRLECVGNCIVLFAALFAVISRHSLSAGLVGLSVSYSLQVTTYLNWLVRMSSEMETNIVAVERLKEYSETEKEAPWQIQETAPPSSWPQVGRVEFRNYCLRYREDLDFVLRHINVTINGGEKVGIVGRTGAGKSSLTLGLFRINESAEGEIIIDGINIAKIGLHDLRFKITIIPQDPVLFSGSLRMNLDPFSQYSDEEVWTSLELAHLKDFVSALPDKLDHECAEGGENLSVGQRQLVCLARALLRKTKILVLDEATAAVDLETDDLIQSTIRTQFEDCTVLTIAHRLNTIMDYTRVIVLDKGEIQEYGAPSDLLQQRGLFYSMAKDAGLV

Row | SMILES | viability at 10 ug/ml [1] [%] | inhibition (INH) [2] | viability at 10 µM (KB) [%] | viability at 72 h, 10 µM [3] [%] | fold change (FC) [4] | viability at 10 ug/ml [5] [%] | fold change (FC) [6] | viability at 10 ug/ml [7] [%] | Flu intensity (KBVIN) | fold change (FC) [8] | viability at 10 µM [9] [%] | viability at 10 ug/ml [10] [%] | viability at 72 h, 10 µM [11] [%] | fold change (FC) [12]
1 | COc1cc(C(=O)OCC(OC(=O)c2cc(OC)c(OC)c(OC)c2)c2cc(OC)c(OC)c(OC)c2I)cc(OC)c1OC (stereo not given) | 75.4 | Not Active | 73.7 | 84.2 | 2285 | 47 | 141 | 46.6 | 456 | 156 | 0 | 56.2 | 87.1 | 340
2 | COc1cc(C(COC(C)=O)OC(C)=O)cc(OC)c1OC (stereo not given) | > 80 |  | 96 | 98 |  | > 80 |  | > 80 |  |  | 92 | > 80 | 91.5 | 
3 | COc1ccc(/C=C/C(=O)OCC(OC(=O)/C=C/c2ccccc2)c2cc(OC)c(OC)c(OC)c2I)cc1OC (stereo not given) | > 80 |  | 76.5 | 85.9 | 620 | > 80 | 166 | > 80 | 414 | 23 | 0 | > 80 | 95.3 | 
4 | COc1cc(C(=O)OCC(O[Si](C)(C)C(C)(C)C)c2cc(OC)c(OC)c(OC)c2I)cc(OC)c1OC (stereo not given) | 26.1 |  | 58 | 64.2 |  | 36.7 |  | 0 |  |  | 19.6 | 37 | 41 | 
5 | COc1cc(C(O)CO)c(I)c(OC)c1OC (stereo not given) | > 80 |  | 97 | 95.1 |  | > 80 |  | > 80 |  |  | 91.8 | > 80 | 90 | 
6 | C/C=C/C(=O)OCC(OC(=O)CCCCCCCCCCC)c1cc(OC)c(OC)c(OC)c1 (stereo not given) | 76.2 |  | 83.9 | 91.1 |  | 41.1 |  | 41.9 |  |  | 44 | 51.1 | 79.9 | 
7 | COc1cc(C(O)CO)cc(OC)c1OC (stereo not given) | > 80 |  | 96.8 | 101 |  | > 80 |  | > 80 |  |  | 99 | > 80 | 92.4 | 
8 | COc1cc(C(=O)OCC(O)c2cc(OC)c(OC)c(OC)c2I)cc(OC)c1OC (stereo not given) | > 80 |  | 75.7 | 77 | 798 | > 80 | 164 | > 80 | 226 | 51 | 0 | > 80 | 83.3 | 
9 | COc1ccc(CCN(C)CCCC(C#N)(c2ccc(OC)c(OC)c2)C(C)C)cc1OC (stereo not given) [VERAPAMIL] |  |  |  |  | 97 |  | 72 |  |  | 6 |  |  |  | 
10 | COc1cc(C(=O)OCC(O[Si](C)(C)C(C)(C)C)c2cc(OC)c(OC)c(OC)c2)cc(OC)c1OC (stereo not given) | > 80 | Active | 70.3 | 83.9 | 1684 | > 80 | 216 | > 80 | 184 | 79 | 12.3 | > 80 | 74.3 | 
11 | COc1cc(C(O)COC(=O)C2CCCCC2)cc(OC)c1OC (stereo not given) | > 80 |  | 96.7 | 98.9 |  | > 80 |  | > 80 |  |  | 103 | > 80 | 110 | 
12 | C/C=C/C=C/C(=O)OCC(OC(=O)/C=C/C=C/C)c1cc(OC)c(OC)c(OC)c1 (stereo not given) | 74.7 |  | 76.8 | 91.2 |  | 50.1 |  | 40.8 |  |  | 31.3 | 49.6 | 81.5 | 
